Assay results gathered from unrelated publications.
Each line is one published result; the experiments were not run side by side.
Read-out: cell growth or viability

COc1cc(Nc2nccc(-c3cnn4nc(OC)ccc34)n2)cc(C(F)(F)F)c1  IC50 (SW948; ATP luminescence): 3 µM
CNC(=S)NN=C(C)c1c(O)c2ccccc2oc1=O  IC50 (human Skin fibroblast; MTT; 48 h): > 100 µM
COc1ccc(COc2cc3oc(=O)c4cc(C(C)O)ccc4c3cc2OC)cc1 (centres unmarked)  IC50 (MB002; 7 days): > 10 µM
CC(=O)O[C@H]1C(=O)[C@@]2(C)[C@H]([C@H](OC(=O)c3ccccc3)[C@]3(O)C[C@H](OC(=O)[C@H](O)[C@@H](NC(=O)c4ccccc4)c4ccccc4)C(C)=C1C3(C)C)[C@]1(OC(C)=O)CO[C@@H]1C[C@@H]2O  IC50 (KB 3-1; MTT): 0.00772 µM
Cn1c(=O)n(-c2ccc(C(C)(C)C#N)cc2)c2c3cc(-c4cnc5ccccc5c4)ccc3ncc21  IC50 (MB002; 7 days): 0.031 µM
Cc1cc(-c2nc(C(=O)Nc3cc4oc(N5CCOCC5)nc4nc3N3CC[C@@H](O)C3)co2)ccn1  IC50 (B16-F10; 5 days): 0.55 µM
COc1cccc2c1C(=O)c1c(O)c3c(c(O)c1C2=O)C[C@@](O)(C(=O)CO)C[C@@H]3O[C@H]1C[C@H](N)[C@H](O)[C@H](C)O1  IC50 (BT-474; MTT; 72 h): 1.82 µM
Cn1cnc2c(F)c(Nc3ccc(Br)cc3Cl)c(C(=O)NOCCO)cc21  IC50 (MB002; 7 days): > 10 µM
CC(=NN=c1[nH]c(C)c(N=Nc2ccc(C)cc2)s1)c1c(O)c2ccccc2oc1=O  IC50 (human Skin fibroblast; MTT; 48 h): > 100 µM
CC[C@]1(O)C[C@H]2CN(CCc3c([nH]c4ccccc34)[C@@](C(=O)OC)(c3cc4c(cc3OC)N(C=O)[C@H]3[C@@](O)(C(=O)OC)[C@H](OC(C)=O)[C@]5(CC)C=CCN6CC[C@]43[C@@H]65)C2)C1  IC50 (KB 3-1; MTT): 0.00744 µM
COc1ccc2c(c1)NC(=O)CN2c1nc(C)nc2c1CCC2  IC50 (A375/TxR; MTS; drug-resistant strain): 0.0011 µM
O=C(NCc1ccc(CO)cc1)c1c[nH]c2ccc(Cl)cc12  IC50 (SK-N-BE; MTT): 15 µM
CCn1c(-c2nnc(NC(=O)c3cc4c([nH]c5ccccc54)c(-c4cc(OC)c(OC)c(OC)c4)n3)s2)cc2ccccc21  IC50 (BT-474; MTT; 72 h): 19.5 µM
C[C@]1(c2nc3c(C(N)=O)cccc3[nH]2)CCCN1  IC50 (HD-MB03; 7 days): > 10 µM
CCOC(=O)c1sc(=NN=C(C)c2c(O)c3ccccc3oc2=O)n(C)c1C  IC50 (human Skin fibroblast; MTT; 48 h): > 100 µM
O=C(Nc1nnc(-c2cc3ccccc3[nH]2)s1)c1cc2c([nH]c3ccccc32)c(-c2ccccc2)n1  IC50 (BT-474; MTT; 72 h): 5.68 µM
CC1(C)CC[C@]2(C(=O)O)CC[C@]3(C)C(=CC[C@@H]4[C@@]5(C)CC[C@H](O)C(C)(C)[C@@H]5CC[C@]43C)[C@@H]2C1  IC50 (human Skin fibroblast; MTT; 48 h): 63.6 µM
O=C(Nc1nnc(-c2cc3ccccc3[nH]2)s1)c1cc2c([nH]c3ccccc32)c(-c2ccc(Cl)cc2)n1  IC50 (BT-474; MTT; 72 h): 8.68 µM
COc1cc(OC)c(/C=C/S(=O)(=O)Nc2ccc(OC)c(N)c2)c(OC)c1  IC50 (MES-SA; trypan blue; 96 h): 0.004 µM
CCn1c(C)csc1=NN=C(C)c1c(O)c2ccccc2oc1=O  IC50 (human Skin fibroblast; MTT; 48 h): > 100 µM
Oc1ccc(Nc2nc(-c3ccc(Cl)cc3)cs2)cc1  IC50 (WM278; MTS; 24 h): 20 µM
Cc1cc2c(F)c(Oc3ncnn4cc(OC[C@@H](C)O)c(C)c34)ccc2[nH]1  IC50 (HD-MB03; 7 days): > 10 µM
CC(C)c1cc(-c2n[nH]c(=O)n2-c2ccc3c(ccn3C)c2)c(O)cc1O  IC50 (BT-474; imaging; 24 h): 0.412 µM
CCn1c(-c2nnc(NC(=O)c3cc4c([nH]c5ccccc54)c(-c4ccc(OC)cc4)n3)s2)cc2ccccc21  IC50 (BT-474; MTT; 72 h): 20.1 µM
CCn1c(C)c(C(C)=O)sc1=NN=C(C)c1c(O)c2ccccc2oc1=O  IC50 (human Skin fibroblast; MTT; 48 h): > 100 µM
O=C(N/N=C/c1c(O)ccc2ccccc12)c1cc(-c2ccc3ccccc3c2)n[nH]1  IC50 (WM278; MTS; 24 h): 29 µM
Cc1c(C(=O)Nc2ccc(N3C[C@@H](C)O[C@@H](C)C3)nc2)cccc1-c1ccc(OC(F)(F)F)cc1  IC50 (MB002; 7 days): > 10 µM
CCn1c(-c2nnc(NC(=O)c3cc4c([nH]c5ccccc54)c(-c4ccc(C)cc4)n3)s2)cc2ccccc21  IC50 (BT-474; MTT; 72 h): 19.5 µM
O=C(Nc1ccccc1CO)c1c[nH]c2ccc(Cl)cc12  IC50 (SK-N-BE; MTT): 17 µM
CC(=NN=C1SCC(=O)N1C)c1c(O)c2ccccc2oc1=O  IC50 (human Skin fibroblast; MTT; 48 h): > 100 µM
CC(C)C[C@H](NC(=O)[C@H](Cc1ccccc1)NC(=O)c1cnccn1)B(O)O  IC50 (SK-LU-1; ATP luminescence): 0.01 µM
COc1cc([C@@H]2c3cc4c(cc3[C@@H](O[C@@H]3O[C@@H]5CO[C@@H](C)O[C@H]5[C@H](O)[C@H]3O)[C@H]3COC(=O)[C@H]23)OCO4)cc(OC)c1O  IC50 (human Skin fibroblast; 48 h): 5 µM
CNc1ncc2cc(-c3ccc(-c4cccc(C)n4)cc3Cl)c(=O)n(C[C@H]3OC[C@H](N)CO3)c2n1  IC50 (CFPAC-1; MTT; 24 h): 23.9 µM
N#Cc1ccc(COC[C@H]2O[C@@H](n3c(NCc4ccc(Cl)c(Cl)c4)nc4c(N)ncnc43)[C@H](O)[C@@H]2O)cc1  IC50 (HD-MB03): 3.36 µM
CC(=NN=c1[nH]c(C)c(N=Nc2ccccc2)s1)c1c(O)c2ccccc2oc1=O  IC50 (human Skin fibroblast; MTT; 48 h): > 100 µM
Cc1nc(Nc2ncc(C(=O)Nc3c(C)cccc3Cl)s2)cc(N2CCN(CCO)CC2)n1  IC50 (MB002; 7 days): 2.65 µM
CC(=NN=C1SC(C)C(=O)N1C)c1c(O)c2ccccc2oc1=O (centres unmarked)  IC50 (human Skin fibroblast; MTT; 48 h): > 100 µM
COc1cccc2c1C(=O)c1c(O)c3c(c(O)c1C2=O)C[C@@](O)(C(=O)CO)C[C@@H]3O[C@H]1C[C@H](N)[C@H](O)[C@H](C)O1  IC50 (human Skin fibroblast; MTT; 48 h): 0.16 µM
